What was measured:
[1] = tested on: L1210; test: Inhibition of RNA synthesis in mouse L1210 cells; format: functional; conditions: read-out: ED50 (the source's name)
How it was run: (§1)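 L1210 leukemia cells. Drugs were first dissolved in Me2SO to a final 1% Me2SO in the assay medium. Inhibition of DNA and RNA synthesis was measured separately and reported as ED50 (50% inhibitory dose, μM). Selectivity is the ratio of the DNA ED50 to the RNA ED50.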

[2] = tested on: L1210; test: Selectivity ratio of ED50 for inhibition of DNA synthesis in mouse L1210 cells to ED50 for inhibition of RNA synthesis in mouse L1210 cells; format: functional; how it was run: as §1
[3] = tested on: L1210; test: Inhibition of DNA synthesis in mouse L1210 cells; format: functional; conditions: read-out: ED50 (the source's name); how it was run: as §1
[4] = tested on: Calf thymus DNA; test: Binding affinity to calf thymus DNA assessed as change in melting temperature; format: nucleic-acid assay; conditions: Bos taurus
How it was run: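 Drug first dissolved in Me2SO to a final 5% Me2SO in the assay medium. DNA binding is read as the shift in DNA melting temperature (ΔTm). ΔTm below 1 is taken as insignificant binding.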

[5] = tested on: P388; test: Antitumor activity against ip dosed mouse P388 cells allografted in CDF/BDF mouse assessed as survival time administered as qd for 1 to 9 days relative to control; format: functional
[6] = tested on: P388; test: Antitumor activity against mouse P388 cells allografted in CDF/BDF mouse assessed as survival time at 1.56 mg/kg, ip administered as qd for 1 to 9 days relative to control; format: functional; conditions: route intraperitoneal
[7] = tested on: P388; test: Antitumor activity against mouse P388 cells allografted in CDF/BDF mouse assessed as survival time at 37.5 mg/kg, ip administered as qd on day 5, 9, 13; format: functional; conditions: route intraperitoneal
[8] = tested on: P388; test: Antitumor activity against mouse P388 cells allografted in CDF/BDF mouse assessed as survival time at 18.8 mg/kg, ip administered as qd on day 5, 9, 13; format: functional; conditions: route intraperitoneal
[9] = tested on: P388; test: Antitumor activity against mouse P388 cells allografted in CDF/BDF mouse assessed as survival time at 3.13 mg/kg, ip administered as qd for 1 to 9 days relative to control; format: functional; conditions: route intraperitoneal
[10] = tested on: P388; test: Antitumor activity against mouse P388 cells allografted in CDF/BDF mouse assessed as survival time at 12.5 mg/kg, ip administered as qd for 1 to 9 days relative to control; format: functional; conditions: route intraperitoneal
[11] = species on record: Rattus norvegicus; test: Cardiotoxicity in rat assessed as minimum cumulative cardiotoxic dose by Zbinden test; format: toxicity, organism-based; conditions: in vivo
How it was run: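 Zbinden cardiotoxicity assay in rats. Drug was given cumulatively, with ECG monitoring. Value is the minimum total dose (mg/kg) that causes significant ECG alterations.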

[12] = tested on: Salmonella typhimurium; test: Mutagenicity in Salmonella typhimurium TA98 assessed as number of revertants by Ames test in presence of microsomal activation; format: toxicity, organism-based; conditions: salmonella enterica subsp. enterica serovar typhimurium
How it was run: (§2)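 Ames plate test using Salmonella typhimurium tester strain TA98. Compounds were tested over dose ranges of 0-20 to 0-100 µg/plate, depending on the compound, and the toxicity level per plate was noted. Mutagenicity is expressed as revertants produced per nmol of compound.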

[13] = tested on: P388; test: Antitumor activity against mouse P388 cells allografted in CDF/BDF mouse assessed as survival time at 0.78 mg/kg, ip administered as qd for 1 to 9 days relative to control; format: functional; conditions: route intraperitoneal
[14] = tested on: P388; test: Antitumor activity against mouse P388 cells allografted in CDF/BDF mouse assessed as survival time at 8 mg/kg, ip administered as qd on day 5, 9, 13; format: functional; conditions: route intraperitoneal
[15] = tested on: Salmonella typhimurium; test: Toxicity in Salmonella typhimurium TA98 assessed as concentration required to cause mortality per plate; format: organism-based; conditions: salmonella enterica subsp. enterica serovar typhimurium
How it was run: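 Ames plate test with Salmonella typhimurium tester strain TA98. Compounds were tested over ranges from 0–20 up to 0–100 µg/plate, depending on compound. The toxicity level is reported in µg/plate.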

[16] = tested on: Salmonella typhimurium; test: Mutagenicity in Salmonella typhimurium TA98 assessed as number of revertants by Ames test in absence of microsomal activation; format: toxicity, organism-based; conditions: salmonella enterica subsp. enterica serovar typhimurium; how it was run: as §2
[17] = tested on: P388; test: Antitumor activity against mouse P388 cells allografted in CDF/BDF mouse assessed as survival time at 25 mg/kg, ip administered as qd on day 5, 9, 13; format: functional; conditions: route intraperitoneal
[18] = tested on: P388; test: Antitumor activity against mouse P388 cells allografted in CDF/BDF mouse assessed as survival time at 4 mg/kg, ip administered as qd for 1 to 9 days relative to control; format: functional; conditions: route intraperitoneal
[19] = tested on: P388; test: Antitumor activity against mouse P388 cells allografted in CDF/BDF mouse assessed as survival time at 3.12 mg/kg, ip administered as qd for 1 to 9 days relative to control; format: functional; conditions: route intraperitoneal
[20] = Aqueous solubility of the compound; format: physicochemical; conditions: water
[21] = tested on: P388; test: Antitumor activity against mouse P388 cells allografted in CDF/BDF mouse assessed as survival time at 25 mg/kg, ip administered as qd for 1 to 9 days relative to control; format: functional; conditions: route intraperitoneal
[22] = Aqueous solubility of the compound using 10% propylene glycol vehicle; format: physicochemical; conditions: 10% propylene glycol in water
[23] = tested on: P388; test: Antitumor activity against mouse P388 cells allografted in CDF/BDF mouse assessed as survival time at 6.25 mg/kg, ip administered as qd for 1 to 9 days relative to control; format: functional; conditions: route intraperitoneal
[24] = tested on: P388; test: Antitumor activity against mouse P388 cells allografted in CDF/BDF mouse assessed as survival time at 18 mg/kg, ip administered as qd on day 5, 9, 13; format: functional; conditions: route intraperitoneal

Row | Structure (SMILES) | EC50 [1] [nM] | Ratio ED50 [2] | EC50 [3] [nM] | ΔTm [4] [°C] | Activity [12] [nmol⁻¹] | Activity [16] | further results
1 | CCCCCCCCCCN[C@H]1C[C@H](O[C@H]2C[C@](O)(C(C)=O)Cc3c(O)c4c(c(O)c32)C(=O)c2c(OC)cccc2C4=O)O[C@@H](C)[C@H]1O.Cl | 2600 | 1.3 | 3300 | 7 | – | – | T/C [5]: <125%
2 | COc1cccc2c1C(=O)c1c(O)c3c(c(O)c1C2=O)C[C@@](O)(C(O)CO)C[C@@H]3O[C@H]1C[C@H](NCc2ccccc2)[C@H](O)[C@H](C)O1.Cl (some centres not stated) | 290 | 4.8 | 1400 | 7.6 | – | – | T/C [6]: 176%; T/C [7]: 135%
3 | COc1cccc2c1C(=O)c1c(O)c3c(c(O)c1C2=O)C[C@@](O)(C(=O)CO)C[C@@H]3O[C@H]1C[C@H](NCc2ccccc2)[C@H](O)[C@H](C)O1.Cl | 90 | 7.2 | 650 | 11.3 | – | – | T/C [8]: 190%; T/C [9]: 185%
4 | COc1cccc2c1C(=O)c1c(O)c3c(c(O)c1C2=O)C[C@@](O)(C(C)=O)C[C@@H]3O[C@H]1C[C@H](NC(C)C)[C@H](O)[C@H](C)O1.Cl | 320 | 3.4 | 1100 | 10.6 | – | – | T/C [10]: 199%
5 | COc1cccc2c1C(=O)c1c(O)c3c(c(O)c1C2=O)C[C@@](O)(C(C)=O)C[C@@H]3O[C@H]1C[C@H](N)[C@H](O)[C@H](C)O1 [DAUNORUBICIN] | 330 | – | 660 | – | 100 | – | MTC [11]: 14 mg/kg; T/C [13]: 160%; T/C [14]: 132%; Activity [15]: 5 µg
6 | COc1cccc2c1C(=O)c1c(O)c3c(c(O)c1C2=O)C[C@@](O)(C(=O)CO)C[C@@H]3O[C@H]1C[C@H](N2CCCCC2)[C@H](O)[C@H](C)O1.Cl | 40 | 17.5 | 700 | 15.4 | 1 | Non-toxic | T/C [9]: 190%; Activity [15]: 20 µg
7 | COc1cccc2c1C(=O)c1c(O)c3c(c(O)c1C2=O)C[C@@](O)(C(C)O)C[C@@H]3O[C@H]1C[C@H](N(Cc2ccccc2)Cc2ccccc2)[C@H](O)[C@H](C)O1.Cl (some centres not stated) | 7600 | 29.1 | 220000 | 0.6 | 0.5 | Non-toxic | T/C [17]: 183%; T/C [10]: 231%
8 | CCCCCCCCCCN(CCCCCCCCCC)[C@H]1C[C@H](O[C@H]2C[C@](O)(C(C)=O)Cc3c(O)c4c(c(O)c32)C(=O)c2c(OC)cccc2C4=O)O[C@@H](C)[C@H]1O.Cl | 130000 | 2.1 | 280000 | 0.1 | – | – | T/C [5]: <125%
9 | COc1cccc2c1C(=O)c1c(O)c3c(c(O)c1C2=O)C[C@@](O)(C(=O)CO)C[C@@H]3O[C@H]1C[C@H](N(C)C)[C@H](O)[C@H](C)O1.Cl | 120 | 5.2 | 620 | 17.5 | 1 | Non-toxic | MTC [11]: 6 mg/kg; Activity [15]: 20 µg
10 | COc1cccc2c1C(=O)c1c(O)c3c(c(O)c1C2=O)C[C@@](O)(C(=O)CO)C[C@@H]3O[C@H]1C[C@H](N)[C@H](O)[C@H](C)O1 [DOXORUBICIN] | 580 | 2.6 | 1500 | 13.4 | – | – | MTC [11]: 11 mg/kg; T/C [13]: 197%; T/C [14]: 159%
11 | CCN(CC)[C@H]1C[C@H](O[C@H]2C[C@](O)(C(C)=O)Cc3c(O)c4c(c(O)c32)C(=O)c2c(OC)cccc2C4=O)O[C@@H](C)[C@H]1O.Cl | 130 | 5.2 | 670 | 13.6 | – | – | T/C [18]: 178%
12 | COc1cccc2c1C(=O)c1c(O)c3c(c(O)c1C2=O)C[C@@](O)(C(C)=O)C[C@@H]3O[C@H]1C[C@H](NCc2ccccc2)[C@H](O)[C@H](C)O1.Cl | 170 | 9.4 | 1600 | 10.2 | 0.5 | Non-toxic | T/C [8]: 184%; T/C [19]: 185%
13 | COc1cccc2c1C(=O)c1c(O)c3c(c(O)c1C2=O)C[C@@](O)(C(C)=O)C[C@@H]3O[C@H]1C[C@H](N(Cc2ccccc2)Cc2ccccc2)[C@H](O)[C@H](C)O1.Cl | 10000 | >10 | > 100000 | 1.35 | 0.5 | Non-toxic | MTC [11]: 125 mg/kg; solubility [20]: 200 µg/mL; T/C [21]: 259%; T/C [7]: 209%; solubility [22]: > 36000 µg/mL
14 | COc1cccc2c1C(=O)c1c(O)c3c(c(O)c1C2=O)C[C@@](O)(C(C)=O)C[C@@H]3O[C@H]1C[C@H](N(C)C)[C@H](O)[C@H](C)O1.Cl | 64 | 10.4 | 670 | – | 0 | Non-toxic | MTC [11]: 11 mg/kg; Activity [15]: 20 µg
15 | CCN(CC)[C@H]1C[C@H](O[C@H]2C[C@](O)(C(=O)CO)Cc3c(O)c4c(c(O)c32)C(=O)c2c(OC)cccc2C4=O)O[C@@H](C)[C@H]1O.Cl | 210 | 3.3 | 700 | 14.6 | – | – | T/C [9]: 171%
16 | COc1cccc2c1C(=O)c1c(O)c3c(c(O)c1C2=O)C[C@@](O)(C(C)O)C[C@@H]3O[C@H]1C[C@H](NCc2ccccc2)[C@H](O)[C@H](C)O1.Cl (some centres not stated) | 320 | 5.3 | 1700 | 6.25 | – | – | T/C [23]: 221%
17 | COc1cccc2c1C(=O)c1c(O)c3c(c(O)c1C2=O)C[C@@](O)(C(O)CO)C[C@@H]3O[C@H]1C[C@H](N2CCCCC2)[C@H](O)[C@H](C)O1.Cl (some centres not stated) | 100 | 7.2 | 720 | 12.5 | – | – | T/C [6]: 157%; T/C [24]: 143%
18 | COc1cccc2c1C(=O)c1c(O)c3c(c(O)c1C2=O)C[C@@](O)(C(=O)CO)C[C@@H]3O[C@H]1C[C@H](N(Cc2ccccc2)Cc2ccccc2)[C@H](O)[C@H](C)O1.Cl | 4800 | 22.8 | 110000 | 0 | – | – | T/C [23]: 175%

Source: ChEMBL document CHEMBL3244252, “Adriamycin analogues. 3. Synthesis of N-alkylated anthracyclines with enhanced efficacy and reduced cardiotoxicity” (J Med Chem, 1979)
